According to ChEMBL document CHEMBL3739299, “8-Hydroxyquinoline-based inhibitors of the Rce1 protease disrupt Ras membrane localization in human cells” (Bioorg Med Chem, 2016):

How the values were obtained:
[1] = molecular target: T1, CAAX prenyl protease 2 (Homo sapiens) (UniProt Q9Y256); experiment: Inhibition of human Rce1-mediated CaaX protease activity using […] and […] as substrate assessed as residual activity at 10 uM measured every 30 to 60 seconds for 60 mins
T1 sequence (whole entry): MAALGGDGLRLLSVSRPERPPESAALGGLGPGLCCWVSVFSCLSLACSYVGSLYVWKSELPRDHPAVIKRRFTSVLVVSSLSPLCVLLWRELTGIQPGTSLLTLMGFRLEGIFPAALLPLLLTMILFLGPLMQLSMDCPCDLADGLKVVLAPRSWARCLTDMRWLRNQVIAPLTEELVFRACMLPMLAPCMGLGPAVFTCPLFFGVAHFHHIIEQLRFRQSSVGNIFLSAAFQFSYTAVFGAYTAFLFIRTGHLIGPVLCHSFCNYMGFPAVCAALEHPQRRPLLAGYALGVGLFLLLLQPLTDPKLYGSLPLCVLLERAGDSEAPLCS
Procedure, shortened: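 Membranes from yeast SM3614 (ste24 rce1 null) overexpressing human Rce1, 0.25 mg/mL final in 200 mM Tris pH 7.5, 200 mM NaCl, 1 mg/mL BSA. […] Reaction started with 20 μM ABZ-KSKTKC(farnesyl)QLIM. Fluorescence (ex 320/em 420) read every 30–60 s for 60 min at 30 °C. Initial velocities trypsin-normalised; activity given as % of DMSO control.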

[2] = Cytotoxicity against human HCT116 cells assessed as cell death at 25 uM after 20 hrs by celltiter blue assay (reference value: 0.4%); type: cell-based; conditions: hct-116, 20 h
Procedure, shortened: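 HCT-116 cells grown in DMEM with 10% FBS and 1% NEAA at 37 °C, 5% CO2, seeded 7 × 10^3 per well, exposed 20 h to 25 μM compound (0.4% DMSO vehicle; untreated control). CellTiter-Blue added for 4 h, fluorescence read at 560/590 nm. Values relative to untreated cells, mean of three independent experiments with SEM.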

| Structure (SMILES) | Activity [1] | Cell death [2] |
| --- | --- | --- |
| Oc1ccc2ccc(O)c(C(Nc3ccccc3)c3ccccc3)c2c1 (stereo not given) | 51% | < 10% |
| O=C(O)c1cccc(NC(=O)c2ccc(NC(c3ccccc3)c3ccccc3)cc2)c1 | 72% |  |
| O=C(Nc1ccccc1)c1ccc(NC(c2ccc(Br)cc2)c2ccc(Br)cc2)cc1 | 80% |  |
| c1ccc(NC(c2ccccc2)c2ccc3ccccc3c2)cc1 (stereo not given) | 77% |  |
| Oc1c(C(Nc2ccccc2)c2ccccc2)ccc2cc3ccccc3nc12 (stereo not given) | 51% |  |
| O=C(O)c1ccc(NC(c2ccc3cccnc3c2O)c2c(F)cc(Br)cc2F)cc1 (stereo not given) | 64% | < 10% |
| O=C(Nc1ccc2ccccc2c1)c1ccc(NC(c2ccccc2)c2ccccc2)cc1 | 89% |  |
| O=C(Nc1ccccc1)c1ccc(NC(c2ccccc2)c2ccccc2)cc1 | 78% |  |
| CCCCCCCCOc1ccc(C(Nc2ccccc2)c2ccc3cccnc3c2O)cc1 (stereo not given) | 89% |  |
| CCOC(=O)c1ccc(NC(c2ccccc2)c2ccc3cccnc3c2O)cc1 (stereo not given) | 52% | < 10% |
| Oc1c(C(Nc2ccccc2)c2c(F)cc(Br)cc2F)ccc2cccnc12 (stereo not given) | 76% | < 10% |
| CCOC(=O)c1ccc(NC(c2ccc(Br)cc2)c2ccc(Br)cc2)cc1 | 83% |  |
| CCOC(=O)c1ccc(NC(c2ccccc2)c2ccccc2)cc1 | 82% | < 10% |
| O=C(O)c1ccc2ccc(C(Nc3ccccc3)c3ccccc3)c(O)c2n1 (stereo not given) | 77% |  |
| O=C(O)c1ccc(NC(c2ccccc2)c2ccc(Br)cc2)cc1 (stereo not given) | 86% |  |
| Oc1c(C(/N=C/c2ccccc2)c2ccccc2)ccc2cccnc12 (stereo not given) | 73% | < 10% |
| Oc1c(C(Nc2ccccc2)C2CCCCC2)ccc2cccnc12 (stereo not given) | 59% | < 10% |
| O=C(OCc1ccccc1)c1ccc2ccc(C(Nc3ccccc3)c3ccccc3)c(O)c2n1 (stereo not given) | 75% |  |
| Oc1c(C(Nc2nc3ccccc3s2)c2ccccc2)ccc2cccnc12 (stereo not given) | 83% | < 10% |

| Structure (SMILES) | Activity [1] | Cell death [2] |
| --- | --- | --- |
| CCOC(=O)c1ccc(NC(c2ccc(C(F)(F)F)cc2)c2ccc3cccnc3c2O)cc1 (stereo not given) | 89% | < 10% |
| Cc1ccc2ccc(C(Nc3ccccc3)c3ccccc3)c(O)c2n1 (stereo not given) | 83% |  |
| O=C(Nc1ccccc1)c1ccc(NC(c2ccccc2)c2ccc(Br)cc2)cc1 (stereo not given) | 78% |  |
| N#Cc1ccc2ccc(C(Nc3ccccc3)c3ccccc3)c(O)c2n1 (stereo not given) | 83% |  |
| Oc1c(CNc2ccccc2)ccc2cccnc12 | 82% | < 10% |
| Oc1ccc2ccccc2c1C(Nc1ccccc1)c1ccccc1 (stereo not given) | 59% | < 10% |
| N#Cc1ccc(NC(c2ccccc2)c2ccc3cccnc3c2O)cc1 (stereo not given) | 56% | < 10% |
| O=C(NC(c1ccccc1)c1ccc2cccnc2c1O)c1ccccc1 (stereo not given) | 81% | < 10% |
| COC(=O)c1ccc(NC(c2ccccc2)c2ccc3cccnc3c2OC)cc1 (stereo not given) | 65% | < 10% |
| CCOC(=O)c1ccc(NC(c2ccc3cccnc3c2O)C2CCCC2)cc1 (stereo not given) | 82% | < 10% |
| c1ccc(NC(c2ccccc2)c2ccc3cccnc3c2)cc1 (stereo not given) | 82% |  |
| Oc1c(C(Nc2ccccc2)c2ccccc2)cc(Cl)c2cccnc12 (stereo not given) | 68% |  |
| CCOC(=O)c1ccc(NC(c2ccccc2)c2ccc(Br)cc2)cc1 (stereo not given) | 79% |  |
| O=[N+]([O-])c1ccc(NC(c2ccc(Br)cc2)c2ccc3cccnc3c2O)cc1 (stereo not given) | 64% | < 10% |
| O=C(O)c1ccc(NC(c2ccccc2)c2ccccc2)cc1 | 90% |  |
| C[C@@H](N[C@H](c1ccccc1)c1c(O)ccc2ccccc12)c1ccccc1 | 63% |  |
| CCOC(=O)c1ccc(NC(c2ccc(F)cc2)c2ccc3cccnc3c2O)cc1 (stereo not given) | 63% | < 10% |
| Oc1c(C(Nc2ccccc2)c2ccccc2)cc(Br)c2cccnc12 (stereo not given) | 73% |  |
| O=C(O)c1ccc(NC(c2ccc(Br)cc2)c2ccc(Br)cc2)cc1 | 83% |  |
